# Assay results as given in ChEMBL document CHEMBL5042469, “Unique Molecular Interaction with the Histone Deacetylase 6 Catalytic Tunnel: Crystallographic and Biological Characterization of a Model Chemotype” (J Med Chem, 2021).
# What was measured:
# [1] = biological target: T1, Histone deacetylase 8 (Homo sapiens, UniProt Q9BY41); test: Inhibition of full length human HDAC8 using FAM-labeled acetylated peptide as substrate by electrophoretic mobility shift assay
# T1 sequence (Q9BY41 whole entry): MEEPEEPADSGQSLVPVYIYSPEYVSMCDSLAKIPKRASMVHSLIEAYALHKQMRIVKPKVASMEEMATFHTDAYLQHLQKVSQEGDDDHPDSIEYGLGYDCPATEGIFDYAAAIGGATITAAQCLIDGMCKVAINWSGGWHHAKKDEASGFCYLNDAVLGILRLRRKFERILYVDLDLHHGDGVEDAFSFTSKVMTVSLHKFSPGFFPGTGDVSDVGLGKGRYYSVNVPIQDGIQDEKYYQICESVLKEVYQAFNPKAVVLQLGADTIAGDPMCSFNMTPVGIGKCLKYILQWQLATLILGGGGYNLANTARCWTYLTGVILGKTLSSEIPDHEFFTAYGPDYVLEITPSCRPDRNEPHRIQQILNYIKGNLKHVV
# Outline: (§1)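 Full-length human HDAC isoform enzymatic assay by electrophoretic mobility shift, using a FAM-labelled acetylated peptide substrate. […] Values are the mean of duplicate experiments with 95% confidence intervals.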
# [2] = biological target: Histone deacetylase 3 (Homo sapiens, UniProt O15379); test: Inhibition of full length human HDAC3 using FAM-labeled acetylated peptide as substrate by electrophoretic mobility shift assay; outline: as §1
# [3] = biological target: T2, Histone deacetylase 11 (Homo sapiens, UniProt Q96DB2); test: Inhibition of full length human HDAC11 using FAM-labeled acetylated peptide as substrate by electrophoretic mobility shift assay; outline: as §1
# T2 sequence (Q96DB2 whole entry): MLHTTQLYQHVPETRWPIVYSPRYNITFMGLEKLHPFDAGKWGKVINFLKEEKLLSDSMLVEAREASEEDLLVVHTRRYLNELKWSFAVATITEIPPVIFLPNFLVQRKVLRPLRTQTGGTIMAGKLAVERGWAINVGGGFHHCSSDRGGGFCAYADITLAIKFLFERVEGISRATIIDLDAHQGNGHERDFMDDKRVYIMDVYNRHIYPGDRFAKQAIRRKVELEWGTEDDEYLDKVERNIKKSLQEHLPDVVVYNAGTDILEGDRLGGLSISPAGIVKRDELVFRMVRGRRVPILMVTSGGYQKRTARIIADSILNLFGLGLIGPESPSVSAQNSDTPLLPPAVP
# [4] = biological target: T3, Protein deacetylase HDAC6 (Homo sapiens, UniProt Q9UBN7); test: Inhibition of full length human HDAC6 using FAM-labeled acetylated peptide as substrate by electrophoretic mobility shift assay
# T3 sequence (Q9UBN7 whole entry): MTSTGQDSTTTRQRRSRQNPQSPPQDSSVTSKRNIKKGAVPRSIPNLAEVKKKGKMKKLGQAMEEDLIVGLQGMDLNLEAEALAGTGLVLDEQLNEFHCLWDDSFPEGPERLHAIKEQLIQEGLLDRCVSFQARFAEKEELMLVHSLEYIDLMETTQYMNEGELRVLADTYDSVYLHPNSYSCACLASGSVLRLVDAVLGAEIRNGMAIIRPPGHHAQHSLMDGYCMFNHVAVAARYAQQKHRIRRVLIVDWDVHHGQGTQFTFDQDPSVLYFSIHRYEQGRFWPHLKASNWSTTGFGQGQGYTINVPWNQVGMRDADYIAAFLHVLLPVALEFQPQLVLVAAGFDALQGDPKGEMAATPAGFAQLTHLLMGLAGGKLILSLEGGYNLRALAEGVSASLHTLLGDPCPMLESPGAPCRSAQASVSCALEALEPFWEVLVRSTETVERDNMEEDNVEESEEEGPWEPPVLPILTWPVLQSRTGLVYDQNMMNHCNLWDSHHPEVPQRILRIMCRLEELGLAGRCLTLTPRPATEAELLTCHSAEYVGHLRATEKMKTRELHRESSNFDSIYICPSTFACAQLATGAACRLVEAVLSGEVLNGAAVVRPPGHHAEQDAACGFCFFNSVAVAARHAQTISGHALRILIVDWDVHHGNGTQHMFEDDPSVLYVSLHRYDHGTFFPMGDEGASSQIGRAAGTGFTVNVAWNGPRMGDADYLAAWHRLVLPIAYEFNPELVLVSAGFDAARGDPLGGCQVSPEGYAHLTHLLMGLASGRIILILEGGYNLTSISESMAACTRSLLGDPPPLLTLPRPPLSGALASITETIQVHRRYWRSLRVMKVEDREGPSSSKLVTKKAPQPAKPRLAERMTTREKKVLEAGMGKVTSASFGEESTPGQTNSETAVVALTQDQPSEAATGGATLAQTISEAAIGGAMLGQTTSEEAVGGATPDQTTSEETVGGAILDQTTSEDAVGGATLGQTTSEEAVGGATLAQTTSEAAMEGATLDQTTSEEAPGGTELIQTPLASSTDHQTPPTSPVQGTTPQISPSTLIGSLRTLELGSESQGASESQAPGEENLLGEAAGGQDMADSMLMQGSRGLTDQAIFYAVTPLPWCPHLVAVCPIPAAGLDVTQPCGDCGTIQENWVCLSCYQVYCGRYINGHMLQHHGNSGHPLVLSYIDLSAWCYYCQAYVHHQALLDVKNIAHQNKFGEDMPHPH
# Chain of Histone deacetylase 3 (O15379 whole entry): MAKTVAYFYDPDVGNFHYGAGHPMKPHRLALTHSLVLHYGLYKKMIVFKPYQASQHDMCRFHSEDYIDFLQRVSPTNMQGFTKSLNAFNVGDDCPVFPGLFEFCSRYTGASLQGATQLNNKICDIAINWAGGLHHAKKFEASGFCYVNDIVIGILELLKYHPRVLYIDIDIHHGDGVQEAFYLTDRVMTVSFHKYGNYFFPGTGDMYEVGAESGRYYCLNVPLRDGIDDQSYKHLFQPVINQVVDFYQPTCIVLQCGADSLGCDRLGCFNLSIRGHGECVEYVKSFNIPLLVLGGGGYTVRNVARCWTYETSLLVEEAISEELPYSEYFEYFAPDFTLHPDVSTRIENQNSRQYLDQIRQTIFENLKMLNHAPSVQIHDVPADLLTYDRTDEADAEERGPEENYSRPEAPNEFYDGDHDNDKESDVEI
Compound,IC50 [1] [µM],IC50 [2] [µM],IC50 [3] [µM],IC50 [4] [µM]
O=C(NO)c1ccc(CN(Cc2ccncc2)S(=O)(=O)c2cc(F)c(F)c(F)c2F)cc1,0.581,> 1,0.472,0.011
O=C(NO)c1ccc(CN(Cc2ccccc2F)S(=O)(=O)c2cc(F)c(F)c(F)c2F)cc1,0.241,> 1,0.263,0.01
O=C(NO)c1ccc(CN(Cc2ccccc2)S(=O)(=O)c2cc(F)c(F)c(F)c2F)cc1,0.155,0.697,0.115,0.005
CC(C)(C)c1ccc(CN(Cc2ccc(C(=O)NO)cc2)S(=O)(=O)c2c(F)c(F)c(F)c(F)c2F)cc1,0.068,> 1,0.088,0.042
O=C(NO)c1ccc(CN(Cc2ccc(F)cc2)S(=O)(=O)c2c(F)c(F)c(F)c(F)c2F)cc1,0.367,> 1,0.787,0.013
O=C(NO)c1ccc(CNS(=O)(=O)c2c(F)c(F)c(F)c(F)c2F)cc1,> 1,> 1,> 1,
Cc1ccc(CN(Cc2ccc(C(=O)NO)cc2)S(=O)(=O)c2c(F)c(F)c(F)c(F)c2F)cc1,0.101,> 1,0.073,0.006
O=C(NO)c1ccc(CN(Cc2ccc(C(F)(F)F)cc2)S(=O)(=O)c2c(F)c(F)c(F)c(F)c2F)cc1,> 1,> 1,> 1,0.045
O=C(NO)c1ccc(CN(Cc2ccc(F)cc2)S(=O)(=O)c2cc(F)c(F)c(F)c2F)cc1,0.86,> 1,> 1,0.021
O=C(NO)c1ccc(CN(Cc2ccccn2)S(=O)(=O)c2cc(F)c(F)c(F)c2F)cc1,0.332,0.896,0.941,0.006
O=C(NO)c1ccc(CN(Cc2ccccc2)S(=O)(=O)c2c(F)c(F)c(F)c(F)c2F)cc1,0.15,> 1,0.122,0.009
CN(C)c1ccc(CN(Cc2ccc(C(=O)NO)cc2)S(=O)(=O)c2c(F)c(F)c(F)c(F)c2F)cc1,> 1,> 1,> 1,0.029
O=C(CCCCCCC(=O)N/N=C/c1ccc(N(c2ccccc2)c2ccccc2)cc1)NO,,,,0.4
O=C(NO)c1ccc(CN(Cc2cccc(F)c2)S(=O)(=O)c2cc(F)c(F)c(F)c2F)cc1,0.412,> 1,0.235,0.014
O=C(NO)c1ccc(CN(Cc2ccncc2)S(=O)(=O)c2c(F)c(F)c(F)c(F)c2F)cc1,> 1,> 1,> 1,0.014
